Measured values published in ChEMBL document CHEMBL1255389, “Exploiting the drug-activating properties of a novel trypanosomal nitroreductase” (Antimicrob Agents Chemother, 2010).

Key:
[1] = Therapeutic index, ratio of IC50 against human THP1 cells to IC50 against Trypanosoma brucei; type: cell-based, THP-1; conditions: read-out: Ratio IC50
Method in brief: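 Index was calculated as THP-1 IC50 divided by T. brucei BSF IC50. THP-1 IC50 came from 6-day Alamar blue assays, and parasite IC50 from 3-day Alamar blue assays, both at 37°C.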

Trypanosoma brucei [2] = assay: Antiparasitic activity against Trypanosoma brucei BSF after 3 days by Alamar blue assay; type: functional, organism-based; conditions: 72 h
Method in brief: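 BSF trypomastigotes (MITat 427, clone 221a) were seeded at 1 × 10^3 ml−1 in modified Iscove's medium with tetracycline-free FCS, across a range of compound concentrations. Plates ran 3 days at 37°C, then Alamar blue was added for 16 h. Fluorescence was read at ex 530/em 585 nm and IC50 determined.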

THP-1 = assay: Cytotoxicity against human THP1 cells after 6 days by Alamar blue assay; type: cell-based; conditions: THP-1, 144 h
Method in brief: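 THP-1 cells were grown in RPMI 1640 with 10% tetracycline-free FCS and 20 mM HEPES. They were seeded at 1 × 10^4 ml−1 across a range of compound concentrations and incubated 6 days at 37°C, 5% CO2.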

Trypanosoma brucei [3] = conditions: 100 uM
Trypanosoma brucei [4] = test system: Trypanosoma brucei
Trypanosoma brucei [5] = test system: Trypanosoma brucei; remark: listed apart in the source
Trypanosoma brucei [6] = assay: Antiparasitic activity against Trypanosoma brucei BSF overexpressing NTR gene after 3 days by Alamar blue assay; type: functional, organism-based; conditions: 72 h
Method in brief: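 Parasite lines were heterozygous NTR+/− (kept on 2 μg ml−1 puromycin) or TbNTR-overexpressing (kept on 2.5 μg ml−1 hygromycin plus 1 μg ml−1 phleomycin). Tetracycline at 1 μg ml−1 was added for induction where appropriate. Cells were seeded at 1 × 10^3 ml−1 and grown 3 days at 37°C, followed by Alamar blue for 16 h. Fluorescence IC50s were compared with control cells.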

Row | SMILES | selectivity ratio [1] | IC50 (Trypanosoma brucei [2]) | IC50 (THP-1) | Vmax (Trypanosoma brucei [3]) | kcat/Km (Trypanosoma brucei [4]) | Km (Trypanosoma brucei [5]) | IC50 (Trypanosoma brucei [6])
1 | CC(OP(N)(=O)N(CCCl)CCCl)c1ccc([N+](=O)[O-])cc1 (configuration not stated) | 36 | 1.8 µM | 64.8 µM |  |  |  | 
2 | NP(=O)(OCc1ccc([N+](=O)[O-])cc1)N(CCCl)CCCl (configuration not stated) |  | 3.4 µM | 66 µM |  |  |  | 
3 | NP(=O)(OCc1ccc([N+](=O)[O-])cc1Cl)N(CCCl)CCCl (configuration not stated) |  | 0.008 µM | 10 µM |  |  |  | 
4 | O=[N+]([O-])c1ccc([C@@H]2CCN[P@@](=O)(N(CCCl)CCCl)N2)cc1 | 36 | 1.8 µM | 64.8 µM |  |  |  | 
5 | NP(=O)(OCc1ccc([N+](=O)[O-])cc1C(F)(F)F)N(CCCl)CCCl (configuration not stated) |  | 0.149 µM | 19 µM |  |  |  | 
6 | CC(C)(C(=O)N[C@@H]1CCN[P@](=O)(N(CCCl)CCCl)O1)c1ccccc1[N+](=O)[O-] | 36 | 1.8 µM | 64.8 µM |  |  |  | 
7 | Cc1cc(COP(N)(=O)N(CCCl)CCCl)ccc1[N+](=O)[O-] (configuration not stated) | 36 | 1.8 µM | 64.8 µM |  |  |  | 
8 | O=[N+]([O-])c1ccc([C@@H]2CCO[P@](=O)(N(CCCl)CCCl)N2)cc1 | 36 | 1.8 µM | 64.8 µM |  |  |  | 
9 | COc1cc([N+](=O)[O-])ccc1COP(N)(=O)N(CCCl)CCCl (configuration not stated) | 28 | 1.2 µM | 33.5 µM |  |  |  | 
10 | NP(=O)(OCc1ccc([N+](=O)[O-])cc1F)N(CCCl)CCCl (configuration not stated) |  | 0.268 µM | 20.3 µM |  |  |  | 
11 | NP(=O)(OCc1c(F)cc([N+](=O)[O-])cc1F)N(CCCl)CCCl (configuration not stated) |  | 0.007 µM | 6.9 µM |  |  |  | 
12 | O=[N+]([O-])c1ccc([C@@H]2CCN[P@](=O)(N(CCCl)CCCl)N2)cc1 | 36 | 1.8 µM | 64.8 µM |  |  |  | 
13 | CC(C)(C(=O)N[C@@H]1CCN[P@@](=O)(N(CCCl)CCCl)O1)c1ccccc1[N+](=O)[O-] | 36 | 1.8 µM | 64.8 µM |  |  |  | 
14 | O=[N+]([O-])c1ccc([C@@H]2CCN[P@@](=O)(N(CCCl)CCCl)O2)cc1 | 36 | 1.8 µM | 64.8 µM |  |  |  | 
15 | NP(=O)(OCc1cccc([N+](=O)[O-])c1)N(CCCl)CCCl (configuration not stated) | 36 | 1.8 µM | 64.8 µM |  |  |  | 
16 | NP(=O)(OCc1ccccc1[N+](=O)[O-])N(CCCl)CCCl (configuration not stated) | 36 | 1.8 µM | 64.8 µM |  |  |  | 
17 | CC1CS(=O)(=O)CCN1/N=C/c1ccc([N+](=O)[O-])o1 (configuration not stated) [NIFURTIMOX] | 36 | 1.8 µM | 64.8 µM | 423 nmol/min | 3.4 M⁻¹ s⁻¹ | 53.1 µM | 
18 | O=[N+]([O-])c1ccc([C@@H]2CCO[P@@](=O)(N(CCCl)CCCl)N2)cc1 | 36 | 1.8 µM | 64.8 µM |  |  |  | 
19 | O=[N+]([O-])c1ccc([C@@H]2CCN[P@](=O)(N(CCCl)CCCl)O2)cc1 | 36 | 1.8 µM | 64.8 µM |  |  |  | 
20 | NP(=O)(OCc1ccc([N+](=O)[O-])c(F)c1)N(CCCl)CCCl (configuration not stated) | 6 | 3.2 µM | 17.6 µM |  |  |  | 
21 | Nc1nc(N)nc(Nc2ccc([As]3SCC(CO)S3)cc2)n1 (configuration not stated) [MELARSOPROL] |  |  |  |  |  |  | 4 µM
22 | COc1cc(COP(N)(=O)N(CCCl)CCCl)ccc1[N+](=O)[O-] (configuration not stated) | 36 | 1.8 µM | 64.8 µM |  |  |  | 
